Assay results published in ChEMBL document CHEMBL1124947, “Cationic antiprotozoal drugs. Trypanocidal activity of 2-(4'-formylphenyl)imidazo[1,2-a]pyridinium guanylhydrazones and related derivatives of quaternary heteroaromatic compounds” (J Med Chem, 1990).

Assays:
Format in all cases: functional
Mus musculus [1] = assay: Trypanocidal Activity at I.C.E. value 0.46 when administered subcutaneously.
Procedure, shortened: (§1)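 Blood-stage T. rhodesiense infection came from a standard inoculum lethal to all untreated mice. Drug was given by subcutaneous injection to groups of five mice. Survival beyond 30 days counted as cure. […] Sub-curative doses scored 0, and data were normalized at each dose.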

Mus musculus [2] = assay: Trypanocidal Activity at I.C.E. value 0.58 when administered subcutaneously.
Procedure, shortened: (§2)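 Mice, in groups of five per dose, were given a standard inoculum of blood-stage T. rhodesiense that is lethal to all untreated controls, then dosed subcutaneously. Usually 11 dose levels were used (2^n × 0.42 mg/kg).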

Mus musculus [3] = assay: Trypanocidal Activity at I.C.E. value 0.18 when administered subcutaneously.
[4] = tested on: Trypanosoma brucei rhodesiense; assay: In Vitro measurement of inhibition of leucine uptake in cell culture of Trypanosoma rhodesiense; details: read-out: ID50 (the source's name)
Procedure, shortened: (§3)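 Trypanosomes harvested from infected rats, cultured 3 h with several concentrations of drug, usually 0.1–100 µg/mL. Radiolabeled L-leucine uptake measured. ID50 is the concentration in µg/mL giving 50% inhibition of incorporation.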

[5] = tested on: Trypanosoma brucei rhodesiense; assay: In Vitro measurement of inhibition of thymidine uptake in cell culture of Trypanosoma rhodesiense; details: read-out: ID50 (the source's name)
Procedure, shortened: (§4)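 Parasites harvested from infected rats and incubated 3 h across a drug concentration series, usually 0.1–100 µg/mL. Incorporation of radiolabeled thymidine measured. ID50 is the concentration (µg/mL) producing 50% inhibition.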

Mus musculus [6] = assay: Trypanocidal Activity at I.C.E. value 0.26 when administered subcutaneously.; procedure, shortened: as §1
Mus musculus [7] = assay: Trypanocidal Activity at I.C.E. value 0.35 when administered perorally.
Mus musculus [8] = assay: Trypanocidal Activity at I.C.E. value 0.67 when administered subcutaneously.; procedure, shortened: as §2
Mus musculus [9] = assay: Trypanocidal Activity at I.C.E. value 0.64 when administered subcutaneously.; procedure, shortened: as §2
Mus musculus [10] = assay: Trypanocidal Activity at I.C.E. value 0.61 when administered perorally.
Mus musculus [11] = assay: Trypanocidal Activity at I.C.E. value 0.48 when administered perorally.
Mus musculus [12] = assay: Trypanocidal Activity at I.C.E. value 0.24 when administered perorally.
Mus musculus [13] = assay: Trypanocidal Activity at I.C.E. value 0.17 when administered subcutaneously.
Mus musculus [14] = assay: Trypanocidal Activity at I.C.E. value 0.23 when administered subcutaneously.; procedure, shortened: as §1
Mus musculus [15] = assay: Trypanocidal Activity at I.C.E. value 0.21 when administered subcutaneously.
Mus musculus [16] = assay: Trypanocidal Activity at I.C.E. value 0.10 when administered perorally.
[17] = tested on: Trypanosoma brucei rhodesiense; assay: In Vitro measurement of inhibition of thymidine uptake in cell culture of Trypanosoma rhodesiense.; details: read-out: ID50 (the source's name); procedure, shortened: as §4
Mus musculus [18] = assay: Trypanocidal Activity at I.C.E. value 0.39 when administered subcutaneously.; procedure, shortened: as §1
[19] = tested on: Trypanosoma brucei rhodesiense; assay: In Vitro measurement of inhibition of Leucine uptake in cell culture of Trypanosoma rhodesiense.; details: read-out: ID50 (the source's name); procedure, shortened: as §3
Mus musculus [20] = assay: Trypanocidal Activity at I.C.E. value 0.37 when administered subcutaneously.; procedure, shortened: as §1
Mus musculus [21] = assay: Trypanocidal Activity at I.C.E. value 0.69 when administered subcutaneously.; procedure, shortened: as §2
Mus musculus [22] = assay: Trypanocidal Activity at I.C.E. value 0.33 when administered subcutaneously.; procedure, shortened: as §1
Mus musculus [23] = assay: Trypanocidal Activity at I.C.E. value 0.30 when administered subcutaneously.; procedure, shortened: as §1
Mus musculus [24] = assay: Trypanocidal Activity at I.C.E. value 0.27 when administered subcutaneously.; procedure, shortened: as §1

Compound: Br.CC(NC(=N)N/N=C/c1ccc(-c2cn3ccccc3[n+]2C)cc1)c1ccco1.[Br-] (stereo not drawn)
- CD50 (Mus musculus [1]): 1.6 mg/kg

Compound: C/N=C(\NC)N/N=C/c1ccc(-c2cn3ccccc3[n+]2C)cc1.I.[I-]
- CD50 (Mus musculus [2]): 0.2 mg/kg

Compound: C[n+]1c(-c2ccc(/C=N/Nc3ccccn3)cc2)cn2ccccc21.Cc1ccc(S(=O)(=O)[O-])cc1
- CD50 (Mus musculus [3]): 212 mg/kg

Compound: C[n+]1c(COc2ccc(C(=N)N)cc2)cn2ccccc21.Cl.[Cl-]
- IC50 [4]: 12 µg/mL
- IC50 [5]: 0.7 µg/mL
- CD50 (Mus musculus [6]): 3.3 mg/kg

Compound: Br.CCNC(=N)N/N=C/c1ccc(-c2cn3cc(C)ccc3[n+]2C)cc1.[Br-]
- CD50 (Mus musculus [7]): 26 mg/kg
- CD50 (Mus musculus [8]): 0.4 mg/kg

Compound: Br.CC/N=C(\NCC)N/N=C/c1ccc(/C=C/c2n(C)cc[n+]2C)cc1.[Br-]
- CD50 (Mus musculus [1]): 1.6 mg/kg

Compound: Br.Cn1cc[n+](C)c1/C=C/c1ccc(/C=N/NC2=NCCN2)cc1.[Br-]
- CD50 (Mus musculus [9]): 1.6 mg/kg

Compound: Br.C[n+]1c(-c2ccc(/C=N/NC3=NCCCN3)cc2)cn2ccccc21.[Br-]
- CD50 (Mus musculus [10]): 6.6 mg/kg
- CD50 (Mus musculus [8]): 0.1 mg/kg

Compound: Br.CN(C)C(=N)N/N=C/c1ccc(OCc2cn3ccccc3[n+]2C)cc1.[Br-]
- CD50 (Mus musculus [6]): 3.3 mg/kg

Compound: Br.CC[S+]([O-])c1ccc2n(c1)cc(-c1ccc(/C=N/NC(=N)N)cc1)[n+]2C.[Br-] (stereo not drawn)
- CD50 (Mus musculus [9]): 1.6 mg/kg

Compound: Br.Cn1c(COc2ccc(/C=N/NC(=N)N)cc2)[n+](C)c2ccccc21.[Br-]
- IC50 [4]: 6.1 µg/mL
- IC50 [5]: 1.9 µg/mL
- CD50 (Mus musculus [11]): 13 mg/kg
- CD50 (Mus musculus [8]): 0.4 mg/kg

Compound: CC(=O)Nc1ccc(-c2cn3ccccc3[n+]2C)cc1.[I-]
- IC50 [4]: > 10 µg/mL
- IC50 [5]: > 10 µg/mL
- CD50 (Mus musculus [12]): 106 mg/kg
- CD50 (Mus musculus [13]): 212 mg/kg

Compound: Cc1ccc(S(=O)(=O)O)cc1.Cc1ccc(S(=O)(=O)[O-])cc1.Cn1cc[n+](C)c1COc1ccc(/C=N/NC(=N)N2CCCC2)cc1
- CD50 (Mus musculus [14]): 6.6 mg/kg

Compound: Br.CN1CCN(C(=N)N/N=C/c2ccc(-c3cn4ccccc4[n+]3C)cc2)CC1.[Br-]
- CD50 (Mus musculus [15]): 3.3 mg/kg

Compound: C[n+]1c(-c2ccc(C(=N)N)cc2)cn2ccccc21.Cl.[Cl-]
- CD50 (Mus musculus [15]): 26 mg/kg

Compound: Br.CCNC(=N)N/N=C/c1ccc(OCc2cccc[n+]2C)cc1.[Br-]
- CD50 (Mus musculus [3]): 6.6 mg/kg
- CD50 (Mus musculus [16]): 212 mg/kg

Compound: Cc1ccc(S(=O)(=O)O)cc1.Cc1ccc(S(=O)(=O)[O-])cc1.Cc1ccc2n(c1)cc(-c1ccc(/C=N/NC(=N)N3CCSC3)cc1)[n+]2C
- IC50 [17]: > 10 µg/mL
- CD50 (Mus musculus [18]): 6.6 mg/kg
- IC50 [19]: 0.5 µg/mL

Compound: Br.Cc1ccc2n(c1)cc(-c1ccc(/C=N/NC(=N)NN3CCOCC3)cc1)[n+]2C.[Br-]
- CD50 (Mus musculus [20]): 3.3 mg/kg

Compound: Br.Cc1ccc2n(c1)cc(/C=C/c1ccc(/C=N/NC(=N)NO)cc1)[n+]2C.[Br-]
- CD50 (Mus musculus [21]): 3.3 mg/kg

Compound: Br.CNC(=N)N/N=C/c1ccc(-c2c([N+](=O)[O-])n3ccccc3[n+]2C)cc1.[Br-]
- IC50 [4]: 3.4 µg/mL
- IC50 [5]: 5.4 µg/mL
- CD50 (Mus musculus [22]): 0.4 mg/kg

Compound: Br.Cc1cccc2n1cc(COc1ccc(/C=N/NC3=NCCN3)cc1)[n+]2C.[Br-]
- CD50 (Mus musculus [9]): 0.8 mg/kg

Compound: Br.CC/N=C(\NCC)N/N=C/c1ccc(OCc2n(C)cc[n+]2C)cc1.[Br-]
- CD50 (Mus musculus [23]): 13 mg/kg

Compound: Br.CCSc1ccc2n(c1)cc(-c1ccc(/C=N/NC3=NCCN3)cc1)[n+]2C.[Br-]
- CD50 (Mus musculus [21]): 3.3 mg/kg

Compound: C[n+]1ccc(COc2ccc(/C=N/NC(=O)c3ccc(N)cc3)cc2)cc1.Cc1ccc(S(=O)(=O)[O-])cc1
- CD50 (Mus musculus [24]): 26 mg/kg

Compound: C[n+]1c(COc2ccc(/C=N/Nc3ccccn3)cc2)cn2ccccc21.Cc1ccc(S(=O)(=O)[O-])cc1
- IC50 [4]: 10.1 µg/mL
- IC50 [5]: 7.9 µg/mL
- CD50 (Mus musculus [14]): 53 mg/kg

Compound: Br.Cn1cc[n+](C)c1COc1ccc(/C=N/NC2=NCCN2)cc1.[Br-]
- CD50 (Mus musculus [20]): 3.3 mg/kg
